Assays:
[1] = molecular target: T1, α-Glucosidase from Saccharomyces cerevisiae (Saccharomyces cerevisiae, UniProt P53341); test: Fluorescence quenching of α-glucosidase; assay type: binding; details: for Kq (quenching rate constant): Kq = KSV/τ0, τ0 = 10^−8 s; for Kd: K a (binding constant); for ΔG°: ΔG = ΔH − TΔS
Procedure, shortened: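 Intrinsic fluorescence quenching: enzyme at 6.96 × 10−2 μM, titrated with test compound (0–1.10 μM final), 5 min equilibration, at 298, 304 and 310 K. Excitation 280 nm, emission 290–500 nm, slits 2.5 nm. Buffer (pH 6.8) and compound blanks were subtracted, with inner-filter correction from absorbance. KSV from linear F0/F vs [Q]. Ka and n from double-log plot. ΔH/ΔS from van't Hoff; ΔG = ΔH − TΔS.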

[2] = molecular target: T1, α-Glucosidase from Saccharomyces cerevisiae; test: α-Glucosidase inhibition assay; assay type: biochemical
[3] = molecular target: T1, α-Glucosidase from Saccharomyces cerevisiae; test: Inhibitory kinetic analysis; assay type: biochemical
Procedure, shortened: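 Enzyme in 100 mM phosphate buffer pH 6.8 at 37 °C with varied pNPG and test compound at 0, 2, 4, 6, 10 μM. Reversibility was tested as rate vs enzyme at 1.35–5.40 × 10−2 μM final. Lineweaver–Burk plots used enzyme at 6.96 × 10−2 μM. Ki came from nonlinear regression to competitive, non-competitive and mixed models. Mean ± SD, n = 3.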

[4] = van't Hoff plot, 298, 304 and 310 K

T1 sequence (P53341 whole entry): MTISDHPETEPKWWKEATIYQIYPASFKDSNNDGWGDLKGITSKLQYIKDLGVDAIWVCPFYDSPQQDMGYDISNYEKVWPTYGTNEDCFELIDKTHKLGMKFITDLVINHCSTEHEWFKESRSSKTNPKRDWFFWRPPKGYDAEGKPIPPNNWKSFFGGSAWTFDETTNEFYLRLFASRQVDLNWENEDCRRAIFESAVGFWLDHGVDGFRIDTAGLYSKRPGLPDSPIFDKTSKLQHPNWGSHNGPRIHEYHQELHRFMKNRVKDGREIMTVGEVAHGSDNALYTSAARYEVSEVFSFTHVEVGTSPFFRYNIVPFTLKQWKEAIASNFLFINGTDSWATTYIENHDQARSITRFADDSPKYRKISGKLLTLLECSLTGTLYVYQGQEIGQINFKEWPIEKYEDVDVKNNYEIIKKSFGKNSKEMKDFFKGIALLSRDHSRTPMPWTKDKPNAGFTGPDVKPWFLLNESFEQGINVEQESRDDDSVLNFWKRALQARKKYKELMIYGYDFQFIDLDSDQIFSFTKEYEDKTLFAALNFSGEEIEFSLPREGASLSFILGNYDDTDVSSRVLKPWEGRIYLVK

Oc1cc(O)cc(/C=C/c2ccc(O)c(O)c2)c1 [piceatannol, Piceatannol]
Kq (quenching rate constant) ([1]; 298 K): 5.02e+13 M⁻¹ s⁻¹ | Kq (quenching rate constant) ([1]; 304 K): 7.01e+13 M⁻¹ s⁻¹ | Kq (quenching rate constant) ([1]; 310 K): 1.604e+14 M⁻¹ s⁻¹ | Kd ([1]; T 298 K): 2.03 µM | Kd ([1]; T 304 K): 1.38 µM | Kd ([1]; T 310 K): 0.739 µM | K SV (Stern–Volmer quenching constant) ([1]; T 298 K): 5.02 ± 0.039 ×10^5 L mol^−1 | n (number of binding sites per α-glucosidase molecule) ([1]; T 298 K): 1.17 ± 0.057 | ΔG° ([1]; T 298 K): -7.741 ± 2.3 kcal/mol | K SV (Stern–Volmer quenching constant) ([1]; T 304 K): 7.01 ± 0.032 ×10^5 L mol^−1 | n (number of binding sites per α-glucosidase molecule) ([1]; T 304 K): 1.16 ± 0.045 | ΔG° ([1]; T 304 K): -8.207 ± 2.3 kcal/mol | K SV (Stern–Volmer quenching constant) ([1]; T 310 K): 16.04 ± 0.049 ×10^5 L mol^−1 | n (number of binding sites per α-glucosidase molecule) ([1]; T 310 K): 1.32 ± 0.017 | ΔG° ([1]; T 310 K): -8.676 ± 2.3 kcal/mol | ΔH° [1, 4]: 15.43 ± 2.31 kcal/mol | ΔS° [1, 4]: 325.31 ± 31.80 J mol^−1 K^−1 | IC50 [2]: 4.39 ± 0.74 µM | Ki [3]: 5.38 ± 0.24 µM | type of inhibition (mechanism) ([3]; Lineweaver–Burk plots, piceatannol 0-10 μM): non-competitive | reversibility of inhibition ([3]; plots of υ versus [α-glucosidase], piceatannol 0-10 μM): reversible

Reference: article PMC9049079 (RSC Advances, 2020)
